Among the data in ChEMBL document CHEMBL1773023, “Potent and selective phosphopeptide mimetic prodrugs targeted to the Src homology 2 (SH2) domain of signal transducer and activator of transcription 3” (J Med Chem, 2011) are inhibition and Activity values, retold here.

The source made the active and inactive calls. The calls are words filed in the database; no cut-off is given here.

In experiment [1] the target is Baculoviral IAP repeat-containing protein 5 (Homo sapiens) (UniProt O15392). Nature of the experiment: Inhibition of survivin in human MDA-MB-468 cells at 5 uM after up to 48 hrs by Western blotting. Type of experiment: cell-based. On the technique in general: A western blot detects proteins with antibodies after separation by electrophoresis.
Chain of Baculoviral IAP repeat-containing protein 5 (Homo sapiens) (O15392 whole entry): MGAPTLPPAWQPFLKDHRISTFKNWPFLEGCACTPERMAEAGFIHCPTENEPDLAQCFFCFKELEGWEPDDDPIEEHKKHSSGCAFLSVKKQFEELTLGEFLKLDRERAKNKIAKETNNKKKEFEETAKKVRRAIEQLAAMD
Experiment [2] has as its target RAC-alpha serine/threonine-protein kinase (Homo sapiens) (UniProt P31749). Nature of the experiment: Inhibition of Akt phosphorylation at Ser473 in human HCC-827 cells at 5 uM after up to 24 hrs by Western blotting. It counts as cell-based.
Experiment [3] has as its target G1/S-specific cyclin-D1 (Homo sapiens) (UniProt P24385). Nature of the experiment: Inhibition of Cyclin D1 in human HCC-827 cells at 5 uM after up to 24 hrs by Western blotting. It counts as cell-based.
For experiment [4], the system named is MDA-MB-468. Nature of the experiment: Decrease of cyclin D1 gene expression in human MDA-MB-468 cells at 5 uM. It counts as functional, cell-based.
Experiment [5] relates to MDA-MB-468. Nature of the experiment: Decrease of Bcl-xl gene expression in human MDA-MB-468 cells at 5 uM. It counts as functional, cell-based.
The target in experiment [6] is Signal transducer and activator of transcription 3 (Homo sapiens, UniProt P40763). The experiment can be described thus: Inhibition of IL6-induced SH2 domain of Stat3 phosphorylation at Tyr705 in human A375 cells up to 10 uM treated 1.5 hrs before IL6 challenge measured after 30 mins by Western blotting. Type of experiment: cell-based. The following applies: A-375. The method, boiled down: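 Hey, MeWo and A375 cells (3×10^5/well, RPMI1640, overnight, fresh medium) given increasing prodrug concentrations for 2 h, with IL-6 10 ng/mL during the final 30 min; pStat3 and total Stat3 by Western blot.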
Chain of Signal transducer and activator of transcription 3 (P40763 whole entry, the tested form may be a part): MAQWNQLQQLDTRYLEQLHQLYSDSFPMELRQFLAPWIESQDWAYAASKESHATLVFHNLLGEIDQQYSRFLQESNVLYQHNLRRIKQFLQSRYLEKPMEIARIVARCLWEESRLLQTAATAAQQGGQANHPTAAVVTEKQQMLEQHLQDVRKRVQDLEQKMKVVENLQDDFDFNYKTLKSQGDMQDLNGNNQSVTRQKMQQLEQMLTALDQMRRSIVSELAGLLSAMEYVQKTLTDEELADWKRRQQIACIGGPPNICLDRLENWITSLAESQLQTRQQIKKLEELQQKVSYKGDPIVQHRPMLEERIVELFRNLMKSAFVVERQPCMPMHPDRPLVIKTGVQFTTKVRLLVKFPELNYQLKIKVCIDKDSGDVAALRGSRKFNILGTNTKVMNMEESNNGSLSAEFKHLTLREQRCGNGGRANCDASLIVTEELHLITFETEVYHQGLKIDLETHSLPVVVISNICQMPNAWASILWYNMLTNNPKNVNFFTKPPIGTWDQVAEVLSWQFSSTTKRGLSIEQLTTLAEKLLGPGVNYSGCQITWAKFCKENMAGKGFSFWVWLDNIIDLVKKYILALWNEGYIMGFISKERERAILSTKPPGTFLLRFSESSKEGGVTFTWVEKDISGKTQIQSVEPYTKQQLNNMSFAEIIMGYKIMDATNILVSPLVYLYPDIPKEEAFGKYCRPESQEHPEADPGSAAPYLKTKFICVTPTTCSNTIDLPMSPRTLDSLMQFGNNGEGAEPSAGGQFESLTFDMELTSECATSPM

Chain of G1/S-specific cyclin-D1 (Homo sapiens) (P24385 whole entry): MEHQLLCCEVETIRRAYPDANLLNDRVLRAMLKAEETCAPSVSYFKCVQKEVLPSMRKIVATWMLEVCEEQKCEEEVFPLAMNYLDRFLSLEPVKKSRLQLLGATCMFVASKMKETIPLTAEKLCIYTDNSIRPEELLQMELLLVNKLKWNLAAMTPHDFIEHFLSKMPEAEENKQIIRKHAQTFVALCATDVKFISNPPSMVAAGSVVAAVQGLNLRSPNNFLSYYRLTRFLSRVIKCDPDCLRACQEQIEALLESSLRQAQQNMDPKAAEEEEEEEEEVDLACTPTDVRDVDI
Chain of RAC-alpha serine/threonine-protein kinase (Homo sapiens) (P31749 whole entry): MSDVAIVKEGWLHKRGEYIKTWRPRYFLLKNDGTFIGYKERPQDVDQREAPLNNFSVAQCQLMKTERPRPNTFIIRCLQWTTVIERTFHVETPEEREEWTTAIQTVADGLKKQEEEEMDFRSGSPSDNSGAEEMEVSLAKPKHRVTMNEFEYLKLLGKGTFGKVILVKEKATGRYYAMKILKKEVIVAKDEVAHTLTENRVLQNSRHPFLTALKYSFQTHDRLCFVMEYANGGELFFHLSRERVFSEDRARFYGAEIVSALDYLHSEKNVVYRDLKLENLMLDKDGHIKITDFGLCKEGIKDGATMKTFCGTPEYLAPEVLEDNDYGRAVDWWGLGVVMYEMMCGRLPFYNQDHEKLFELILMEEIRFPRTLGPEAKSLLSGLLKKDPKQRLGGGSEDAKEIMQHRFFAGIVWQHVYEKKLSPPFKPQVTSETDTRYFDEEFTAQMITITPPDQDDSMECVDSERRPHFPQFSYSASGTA

On to `C/C(=C\C(=O)N[C@H]1CCc2cccc3c2N(C1=O)[C@H](C(=O)N[C@H](C)CCC(N)=O)C3)c1ccc(C(F)(F)P(=O)(OCOC(=O)C(C)(C)C)OCOC(=O)C(C)(C)C)cc1`, for which the inhibition entry in experiment [1] and in experiment [6] was “Active” each time. Besides, the inhibition result in experiment [2] and in experiment [3] was “inactive” each time. For the same molecule, the result in experiment [4] and in experiment [5] was inactive.
